Reference: ChEMBL document CHEMBL4673407, “Fragment-Based Discovery of Novel Allosteric MEK1 Binders” (ACS Med Chem Lett, 2021)

Columns and labels:
[1] = target: T1, Dual specificity mitogen-activated protein kinase kinase 1 (Homo sapiens, UniProt Q02750); experiment: Binding affinity to full length biotinylated 6His/Avi-tagged/Tev-fused human MEK1 expressed in Escherichia coli in absence of AMP-PNP by SPR assay
[2] = Octanol-water partition coefficient, log D of the compound at pH 7.4 by shake flask method; type: physicochemical
[3] = target: T1, Dual specificity mitogen-activated protein kinase kinase 1; experiment: Binding affinity to full length biotinylated 6His/Avi-tagged/Tev-fused human MEK1 expressed in Escherichia coli in presence of AMP-PNP by SPR assay
[4] = Intrinsic clearance in human liver microsomes; type: ADME, Microsome; details: read-out: CLH
Summary of the method: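 Human liver microsomal stability; intrinsic clearance expressed in μL/(min mg).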

[5] = Intrinsic clearance in rat hepatocytes; type: ADME, cell-based, Hepatocyte
Summary of the method: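 Rat hepatocyte stability; intrinsic clearance expressed in μL/(min 1E6) cells.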

T1 sequence (Q02750 whole entry, the tested form may be a part): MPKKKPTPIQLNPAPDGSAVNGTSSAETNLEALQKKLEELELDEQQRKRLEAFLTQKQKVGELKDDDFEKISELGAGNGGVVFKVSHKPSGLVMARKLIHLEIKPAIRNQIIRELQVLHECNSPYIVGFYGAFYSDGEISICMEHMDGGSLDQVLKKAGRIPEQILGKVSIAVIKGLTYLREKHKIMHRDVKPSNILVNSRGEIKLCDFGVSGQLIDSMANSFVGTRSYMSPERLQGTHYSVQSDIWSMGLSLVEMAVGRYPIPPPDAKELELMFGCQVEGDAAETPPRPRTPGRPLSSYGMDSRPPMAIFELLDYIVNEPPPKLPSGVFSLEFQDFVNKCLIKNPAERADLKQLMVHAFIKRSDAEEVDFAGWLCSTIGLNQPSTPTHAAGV

Structure (SMILES)	logD [2]	also measured
O=C(CC1SCCNC1=O)Nc1ccc(Cl)cc1 (stereo not drawn)	1.8	Kd [1]: 14 µM; Kd [3]: 7.4 µM
O=C(c1cccnc1)c1cc2ccccc2[nH]1	2.3	Kd [1]: 59 µM; Kd [3]: 65 µM
CCOc1ccc(NC(=O)CC2SCCNC2=O)cc1 (stereo not drawn)	1.3	–
O=C(CC1SCCNC1=O)Nc1ccccc1 (stereo not drawn)	0.8	–
COc1ccc(-c2cccc(=O)[nH]2)cc1	1.4	–
O=C(CC1SCCNC1=O)Nc1ccc(O)cc1 (stereo not drawn)	0.1	–
O=C(CC1SCCNC1=O)Nc1ccc(OC(F)(F)F)cc1 (stereo not drawn)	–	Kd [3]: > 1000 µM
CCN(C)c1cc(-c2ccccc2O)nc2nccn12	2.9	–
COc1ccc(N(C)C(=O)CC2SCCNC2=O)cc1 (stereo not drawn)	–	Kd [3]: > 1000 µM
COc1ccccc1NC(=O)CC1SCCNC1=O (stereo not drawn)	0.8	–
COc1ccc(C2CC(=O)NCCS2)cc1 (stereo not drawn)	1.6	–
O=c1[nH]ccc2nc(-c3ccccc3)cn12	2	–

Continued, in another order:

logD [2]	Structure (SMILES)	also measured
2.3	O=C(CC1SCCNC1=O)Nc1ccc(Cl)c(Cl)c1 (stereo not drawn)	Kd [1]: 87 µM; Kd [3]: 65 µM
1.8	CC(=O)Nc1ccc2c(C(F)(F)F)cc(=O)oc2c1	–
1.5	O=C(CC1SCCNC1=O)Nc1ccc(OC(F)F)cc1 (stereo not drawn)	–
1	COc1cccc(NC(=O)CC2SCCNC2=O)c1 (stereo not drawn)	–
1.1	COc1ccc(NC(=O)CC2SCCNC2=O)cc1F (stereo not drawn)	–
1.2	O=C(CC1SCCNC1=O)Nc1ccc(F)cc1 (stereo not drawn)	–
0.9	O=C(CC1SCCNC1=O)Nc1ccc2c(c1)OCO2 (stereo not drawn)	–
0.8	COc1ccc(NC(=O)CC2SCCNC2=O)cc1 (stereo not drawn)	microsomal CLint [4]: 8 µL/min/mg; CLH [5]: 34 µL/min
